These results are taken from ChEMBL document CHEMBL3259818, “Tomensides A-D, new antiproliferative phenylpropanoid sucrose esters from Prunus tomentosa leaves” (Bioorg Med Chem Lett, 2014).

Common to all, as to type: functional, cell-based
Assay [1] has as its system MCF7. As to the kind of experiment: Cytotoxicity against human MCF7 cells after 2 days by MTT assay. The note with it: MCF7, 48 h. In short, it runs like this:
(§1)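 Cells grown in RPMI-1640 and seeded in 96-well plates for 4 h before sample addition. Test samples were tested at four concentrations, with 37 °C incubation for 2 days. MTT solution (5 mg/mL) was then added for a further 4 h. Formazan was dissolved in 10% SDS in 0.01 M HCl and absorbance read at 550 nm. IC50 determined; 5-fluorouracil served as positive control.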
Background: Tetrazolium assays rely on reduction of a dye to a coloured formazan, in cell work by metabolically active cells.

Assay [2] concerns A549. As to the kind of experiment: Cytotoxicity against human A549 cells after 2 days by MTT assay. The note with it: A549, 48 h. In a few lines:
as §1

For assay [3], the system named is HeLa. As to the kind of experiment: Cytotoxicity against human HeLa cells after 2 days by MTT assay. The note with it: 48 h. In a few lines:
as §1

Assay [4] has as its system HT-29. As to the kind of experiment: Cytotoxicity against human HT-29 cells after 2 days by MTT assay. The note with it: HT-29, 48 h. In a few lines: as §1

Regarding `CC(=O)OC[C@H]1O[C@H](O[C@]2(COC(C)=O)O[C@H](CO)[C@@H](OC(C)=O)[C@@H]2OC(=O)/C=C/c2ccc(O)cc2)[C@H](O)[C@@H](O)[C@@H]1O`, the IC50 was determined as 620 nM in assay [1], 290 nM in assay [2], 110 nM in assay [3] and 180 nM in assay [4].
For `CC(=O)OC[C@H]1O[C@H](O[C@]2(COC(C)=O)O[C@H](CO)[C@@H](O)[C@@H]2OC(=O)/C=C/c2ccc(O)cc2)[C@H](O)[C@@H](O)[C@@H]1OC(C)=O`, in that order: 1220 nM, 490 nM, 970 nM and 1480 nM.
The corresponding values for `CC(=O)OC[C@H]1O[C@H](O[C@]2(CO)O[C@H](CO)[C@@H](O)[C@@H]2OC(=O)/C=C/c2ccc(O)cc2)[C@H](O)[C@@H](OC(C)=O)[C@@H]1OC(C)=O` are 2930 nM, 1470 nM, 3800 nM and 2780 nM.
Turning to `COc1cc(/C=C/C(=O)O[C@H]2[C@H](O)[C@@H](CO)O[C@@]2(COC(C)=O)O[C@H]2O[C@H](COC(C)=O)[C@@H](O)[C@H](O)[C@H]2OC(C)=O)ccc1O`, the IC50 in assay [1] is 770 nM; in assay [2], 450 nM; in assay [3] it was 1090 nM; in assay [4], 460 nM.
For `CC(=O)OC[C@H]1O[C@H](O[C@]2(CO)O[C@H](CO)[C@@H](O)[C@@H]2OC(=O)/C=C/c2ccc(O)cc2)[C@H](OC(C)=O)[C@@H](OC(C)=O)[C@@H]1O`, in that order: 980 nM, 1120 nM, 4320 nM and 2450 nM.
The corresponding values for `CC(=O)OC[C@H]1O[C@H](O[C@]2(COC(C)=O)O[C@H](CO)[C@@H](O)[C@@H]2OC(=O)/C=C/c2ccc(O)cc2)[C@H](O)[C@@H](OC(C)=O)[C@@H]1O` are 1440 nM, 2560 nM, 1330 nM and 2100 nM.
The corresponding values for `CC(=O)OC[C@H]1O[C@H](O[C@]2(COC(C)=O)O[C@H](CO)[C@@H](O)[C@@H]2OC(=O)/C=C/c2ccc(O)cc2)[C@H](OC(C)=O)[C@@H](O)[C@@H]1O` are 3440 nM, 3200 nM, 2490 nM and 3960 nM.
In assay [4], `O=c1[nH]cc(F)c(=O)[nH]1` [FLUOROURACIL] returned an IC50 of 17200 nM.

Usually IC50 stands for the midpoint of a concentration-inhibition curve. A lower IC50 goes with higher potency.
